Data taken from ChEMBL document CHEMBL1137359, “Potent and orally bioavailable 8-bicyclo[2.2.2]octylxanthines as adenosine A1 receptor antagonists” (J Med Chem, 2006).
pKi: −log10 of the molar value.

Legend:
Adenosine receptor A1 [1] = molecular target: T1, Adenosine receptor A1 (Homo sapiens, UniProt P30542); assay: Displacement of [125I]ABA from human adenosine A1 receptor expressed in CHOK1 cells; assay type: cell-based, CHO-K1
T1 sequence (P30542 whole entry): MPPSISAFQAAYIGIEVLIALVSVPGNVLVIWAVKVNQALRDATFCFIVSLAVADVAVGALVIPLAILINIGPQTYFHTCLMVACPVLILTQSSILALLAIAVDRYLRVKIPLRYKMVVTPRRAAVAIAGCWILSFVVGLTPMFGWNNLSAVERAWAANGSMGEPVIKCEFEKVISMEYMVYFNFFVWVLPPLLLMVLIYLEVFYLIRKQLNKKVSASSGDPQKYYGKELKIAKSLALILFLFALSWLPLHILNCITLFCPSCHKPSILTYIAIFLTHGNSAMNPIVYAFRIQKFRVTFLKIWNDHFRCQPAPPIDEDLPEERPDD
How it was run: (§1)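 Membranes from stably transfected CHO-K1 (hA1) or HEK (hA2A, hA2B, hA3) cells, 2 h at room temperature in 50 mM HEPES pH 7.4, 1 mM EDTA, 5 mM MgCl2, 1 U/mL adenosine deaminase. 5% DMSO final except hA3. Full curves 10^-11–10^-5 M, seven concentrations, four determinations each. Filtration, γ-counting, Ki derived.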

Adenosine receptor A2a [2] = molecular target: T2, Adenosine receptor A2a (Homo sapiens, UniProt P29274); assay: Displacement of [125I]ZM-241385 from human adenosine A2A receptor expressed in HEK cells; assay type: cell-based, HEK293; how it was run: as §1
[3] = molecular target: Adenosine receptors; A1 & A2a (Homo sapiens) (UniProt P30542+P29274); assay: Selectivity for human adenosine A1 receptor over human adenosine A2A receptor; assay type: protein assay
Adenosine receptor A3 = molecular target: T3, Adenosine receptor A3 (Homo sapiens, UniProt P0DMS8); assay: Displacement of [125I]ABA from human adenosine A3 receptor expressed in HEK cells; assay type: cell-based, HEK293
T3 sequence (P0DMS8 whole entry): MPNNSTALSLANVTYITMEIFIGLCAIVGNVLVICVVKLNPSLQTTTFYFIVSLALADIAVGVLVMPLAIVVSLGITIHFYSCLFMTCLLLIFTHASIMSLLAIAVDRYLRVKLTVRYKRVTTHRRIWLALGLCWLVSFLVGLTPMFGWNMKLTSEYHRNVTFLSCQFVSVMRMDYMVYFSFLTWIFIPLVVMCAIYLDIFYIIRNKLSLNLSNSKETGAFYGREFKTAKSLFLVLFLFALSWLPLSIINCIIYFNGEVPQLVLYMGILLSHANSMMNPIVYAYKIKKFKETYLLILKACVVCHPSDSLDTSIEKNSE
How it was run: as §1, with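 “hA3. Radioligands: 0.3 nM (hA1) or 0.6 nM (hA3) 125I-ABA, 0.7 nM 125I-ZM241385, 0.5 nM A2B ligand.” for “hA3.”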

Adenosine receptor A2b = molecular target: T4, Adenosine receptor A2b (Homo sapiens, UniProt P29275); assay: Displacement of [125I]3-(4-aminobenzyl)-8-phenyloxyacetate-1-propyl-xanthine from human adenosine A2B receptor expressed in HEK cells; assay type: cell-based, HEK293; how it was run: as §1
T4 sequence (P29275 whole entry): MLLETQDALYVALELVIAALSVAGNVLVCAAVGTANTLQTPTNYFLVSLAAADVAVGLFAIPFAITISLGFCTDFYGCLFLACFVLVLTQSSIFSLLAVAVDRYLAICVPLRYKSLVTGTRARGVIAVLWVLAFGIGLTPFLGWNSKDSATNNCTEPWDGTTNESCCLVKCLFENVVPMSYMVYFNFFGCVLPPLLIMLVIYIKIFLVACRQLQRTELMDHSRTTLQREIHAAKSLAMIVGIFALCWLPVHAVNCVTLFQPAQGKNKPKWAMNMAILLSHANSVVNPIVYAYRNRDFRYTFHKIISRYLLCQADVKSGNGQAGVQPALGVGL

Adenosine receptor A2a [4] = molecular target: T2, Adenosine receptor A2a; assay: Displacement of [125I]ZM-241385 from human adenosine A2A receptor expressed in HEK cells relative to control; assay type: cell-based; design: concentration or dose not given beside the values; conditions: HEK293
How it was run: (§2)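 Single-point screen at 1 µM antagonist, run in duplicate, on transfected-cell membranes: CHO-K1 (hA1), HEK (hA2A, hA2B, hA3). 2 h at room temperature in 50 mM HEPES pH 7.4, 1 mM EDTA, 5 mM MgCl2, 1 U/mL adenosine deaminase; 5% DMSO except hA3. Nonspecific binding with 50 µM XAC, or 10 µM BW-1433 for hA3. Result is % radioligand bound relative to control.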

[5] = molecular target: T5, Adenosine receptor A3 (Homo sapiens) (UniProt P0DMS8); assay: Displacement of [125I]ABA from human adenosine A3 receptor expressed in HEK cells relative to control; assay type: cell-based; design: concentration or dose not given beside the values; conditions: HEK293; how it was run: as §2
T5 sequence (whole entry): T3 sequence (P0DMS8 whole entry)

[6] = molecular target: T6, Adenosine receptor A1 (Homo sapiens) (UniProt P30542); assay: Displacement of [125I]ABA from human adenosine A1 receptor expressed in CHOK1 cells relative to control; assay type: cell-based; design: concentration or dose not given beside the values; conditions: CHO-K1; how it was run: as §2
T6 sequence (whole entry): T1 sequence (P30542 whole entry)

[7] = molecular target: T7, Adenosine receptor A2b (Homo sapiens) (UniProt P29275); assay: Displacement of [125I]3-(4-aminobenzyl)-8-phenyloxyacetate-1-propyl-xanthine from human adenosine A2B receptor expressed in HEK cells relative to control; assay type: cell-based; design: concentration or dose not given beside the values; conditions: HEK293; how it was run: as §2
T7 sequence (whole entry): T4 sequence (P29275 whole entry)

Adenosine receptor A2a [8] = molecular target: Adenosine receptor A2a (Rattus norvegicus, UniProt P30543); assay: Displacement of [3H]ZM-241385 from rat brain striatum adenosine A2A receptor
How it was run: (§3)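 Crude membranes (10-20 µg protein) from rat brain cortex (A1, 2 nM 3H-CPX) or striatum (A2A, 0.5-1.2 nM 3H-ZM241385) incubated 90 min at room temperature in 50 mM Tris-HCl pH 7.4 with 2 U/mL adenosine deaminase. Stopped with ice-cold buffer, then vacuum filtration and scintillation counting. Ki from concentration-response displacement.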

Adenosine receptor A1 [9] = molecular target: T8, Adenosine receptor A1 (Rattus norvegicus, UniProt P25099); assay: Displacement of [3H]CPX from rat brain cortex adenosine A1 receptor; how it was run: as §3
T8 sequence (P25099 whole entry): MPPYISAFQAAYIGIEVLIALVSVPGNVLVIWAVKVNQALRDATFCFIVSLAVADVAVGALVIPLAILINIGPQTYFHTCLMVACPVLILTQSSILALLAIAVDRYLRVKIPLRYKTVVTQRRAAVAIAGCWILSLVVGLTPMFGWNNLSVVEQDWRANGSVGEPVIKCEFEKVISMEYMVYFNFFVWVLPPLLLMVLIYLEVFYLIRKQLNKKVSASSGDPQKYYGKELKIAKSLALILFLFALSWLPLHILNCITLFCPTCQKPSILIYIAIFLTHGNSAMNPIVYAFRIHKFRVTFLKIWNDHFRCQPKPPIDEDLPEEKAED

T2 sequence (P29274 whole entry): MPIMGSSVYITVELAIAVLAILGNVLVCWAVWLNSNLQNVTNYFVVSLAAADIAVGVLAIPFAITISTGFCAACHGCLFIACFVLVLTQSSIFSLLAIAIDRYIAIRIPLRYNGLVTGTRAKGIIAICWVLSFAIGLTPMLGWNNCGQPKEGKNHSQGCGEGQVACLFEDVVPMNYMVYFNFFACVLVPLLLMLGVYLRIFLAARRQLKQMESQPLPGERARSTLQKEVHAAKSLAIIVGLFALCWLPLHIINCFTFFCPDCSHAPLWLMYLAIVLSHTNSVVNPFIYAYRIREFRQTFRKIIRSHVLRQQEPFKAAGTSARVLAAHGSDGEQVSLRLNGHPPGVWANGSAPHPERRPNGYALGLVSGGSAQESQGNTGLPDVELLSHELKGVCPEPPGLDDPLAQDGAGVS
Chain of Adenosine receptor A2a (Rattus norvegicus, UniProt P30543) (P30543 whole entry): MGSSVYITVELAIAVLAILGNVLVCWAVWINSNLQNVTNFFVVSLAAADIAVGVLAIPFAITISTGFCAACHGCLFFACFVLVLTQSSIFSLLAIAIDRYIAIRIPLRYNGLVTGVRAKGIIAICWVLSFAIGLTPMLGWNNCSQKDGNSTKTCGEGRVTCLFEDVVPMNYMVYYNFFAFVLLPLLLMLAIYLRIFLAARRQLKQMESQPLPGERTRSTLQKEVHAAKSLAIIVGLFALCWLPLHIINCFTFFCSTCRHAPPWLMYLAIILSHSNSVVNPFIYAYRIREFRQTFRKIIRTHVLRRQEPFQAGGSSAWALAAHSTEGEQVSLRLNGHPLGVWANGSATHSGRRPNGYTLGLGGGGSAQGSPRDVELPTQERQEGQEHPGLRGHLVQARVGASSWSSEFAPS

pKi (Adenosine receptor A1 [1]) | pKi (Adenosine receptor A2a [2]) | Ratio Ki [3] | pKi (Adenosine receptor A3) | pKi (Adenosine receptor A2b) | Activity (Adenosine receptor A2a [4]) | Activity [5] | Activity [6] | Activity [7] | pKi (Adenosine receptor A2a [8]) | pKi (Adenosine receptor A1 [9]) | Structure (SMILES)
7.66 | 5.85 | 63 | < 5.00 | 6.30 | – | – | – | – | – | – | CCCn1c(=O)c2nc([C@]34CC[C@](C(=O)NCCC(=O)OC)(CC3)CC4)[nH]c2n(CCC)c1=O
– | – | – | – | – | – | – | – | – | 5.05 | 7.65 | CCCn1c(=O)c2nc([C@]34CC[C@](CC(=O)O)(CC3)CC4)[nH]c2n(CCC)c1=O
7.39 | 6.50 | – | – | – | – | – | – | – | – | – | CCCn1c(=O)c2[nH]c([C@H]3CC[C@H](CO)CC3)nc2n(CCC)c1=O
8.02 | 5.48 | 333 | – | 7.00 | – | 100% | – | – | – | – | CCCn1c(=O)c2nc([C@]34CC[C@](/C=C/C(=O)O)(CC3)CC4)[nH]c2n(CCC)c1=O
6.96 | 5.53 | – | – | – | – | – | – | – | – | – | CCCn1c(=O)c2[nH]c([C@H]3CC[C@H](NC(=O)OCc4ccccc4)CC3)nc2n(CCC)c1=O
– | – | – | – | – | 99% | 88% | 60% | 48% | – | – | CCCn1c(=O)c2nc([C@H]3CC[C@H](C(=O)N4CCOCC4)CC3)[nH]c2n(CCC)c1=O

Second part, the compound before the results:

Structure (SMILES) | pKi (Adenosine receptor A1 [1]) | pKi (Adenosine receptor A2a [2]) | Ratio Ki [3] | pKi (Adenosine receptor A3) | pKi (Adenosine receptor A2b) | Activity (Adenosine receptor A2a [4]) | Activity [5] | Activity [6] | Activity [7] | pKi (Adenosine receptor A2a [8]) | pKi (Adenosine receptor A1 [9])
CCCn1c(=O)c2nc([C@]34CC[C@](C(=O)NCC(=O)OC)(CC3)CC4)[nH]c2n(CCC)c1=O | 8.10 | 6.17 | 85 | 5.17 | 6.68 | – | – | – | – | – | –
CCCn1c(=O)c2nc(C3CCC(NC(=O)OCc4ccccc4)CC3)[nH]c2n(CCC)c1=O (mixture of isomers) | – | – | – | – | – | 69% | 100% | 23% | 30% | – | –
CCCn1c(=O)c2nc([C@]34CC[C@](C(=O)OC)(CC3)CC4)[nH]c2n(CCC)c1=O | – | – | 101 | – | – | – | 44% | – | 19% | – | –
CCCn1c(=O)c2nc([C@H]3CC[C@H](C(=O)NCCN(C)C)CC3)[nH]c2n(CCC)c1=O | 7.92 | 6.77 | 14 | – | – | – | 91% | – | 16% | – | –
CCCn1c(=O)c2nc([C@]34CC[C@](CO)(CC3)CC4)[nH]c2n(CCC)c1=O | 7.80 | 6.38 | 26 | – | – | – | 73% | – | 27% | – | –
CCCn1c(=O)c2nc([C@]34CC[C@](C=O)(CC3)CC4)[nH]c2n(CCC)c1=O | 7.82 | 6.10 | 53 | – | – | – | 76% | – | 14% | – | –
CCCn1c(=O)c2nc([C@H]3CC[C@H](C(=O)N(CC)CC)CC3)[nH]c2n(CCC)c1=O | – | – | – | – | – | 70% | 100% | 46% | 39% | – | –
CCCn1c(=O)c2nc([C@]34CC[C@](C(=O)N5CCC(C(=O)O)CC5)(CC3)CC4)[nH]c2n(CCC)c1=O | 7.02 | 5.11 | 81 | – | – | – | 100% | – | 41% | – | –
